{
  "source": "ChEMBL document CHEMBL4619794",
  "about": "“2-Aminooxazole as a Novel Privileged Scaffold in Antitubercular Medicinal Chemistry” (ACS Med Chem Lett, 2020)",
  "key": {"[1]": {"test": "Kinetic solubility of compound in water incubated for 4 hrs by HPLC-MS/MS analysis", "assay_type": "physicochemical", "conditions": "read-out: Kinetic_solubility"}, "[2]": {"test": "Glutathione reactivity of compound assessed as GSH adduct formation incubated for 24 hrs by HPLC-MS analysis", "assay_type": "physicochemical", "set-up": "concentration or dose not given beside the values", "method_in_brief": "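Compounds incubated 24 h with GSH in 1:100 molar excess, then analysed by HPLC–MS/MS in full-scan mode. Both the singly charged [M + H]+ and doubly charged [M + 2H]2+ conjugate ions were monitored. Percentage conjugate = (sum of both conjugate ion peak areas)/(parent [M + H]+ peak area).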"}, "[3]": {"test": "Metabolic stability in human liver microsomes assessed as intrinsic clearance at 1 uM measured upto 60 mins by HPLC-MS/MS analysis", "assay_type": "ADME, Microsome", "conditions": "read-out: CLH", "method_in_brief": "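Intrinsic clearance derived from the microsomal in vitro half-life as (0.693/t1/2) × (mL incubation/mg microsomes) × (45 mg microsomes/g liver) × (20 g liver/kg body weight). Expressed in mL min–1 kg–1.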"}, "[4]": {"test": "Kinetic solubility of compound in PBS at pH 7.4 incubated for 4 hrs by HPLC-MS/MS analysis", "assay_type": "physicochemical", "conditions": "read-out: Kinetic_solubility"}, "[5]": {"system": "Mycobacterium tuberculosis", "test": "Antimycobacterial activity against Mycobacterium tuberculosis H37Rv ATCC 27294 assessed as reduction in bacterial growth incubated for […] by alamar blue assay", "assay_type": "functional"}, "Vero": {"system": "Vero", "test": "Cytotoxicity against African green monkey Vero cells", "assay_type": "cell-based", "conditions": "chlorocebus sabaeus"}, "[6]": {"test": "Metabolic stability in human liver microsomes assessed as half life at 1 uM measured upto 60 mins by HPLC-MS/MS analysis", "assay_type": "ADME, Microsome", "method_in_brief": "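Half-life of the compound in human liver microsomes, expressed in minutes. Reported as mean ± SD, n = 3.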"}, "[7]": {"system": "Mycobacterium tuberculosis", "test": "Antimycobacterial activity against Mycobacterium tuberculosis assessed as reduction in bacterial growth by microdilution method", "assay_type": "functional"}, "[8]": {"system": "Mycobacterium tuberculosis", "test": "Antimycobacterial activity against Mycobacterium tuberculosis assessed as reduction in bacterial growth incubated for 21 days by REMA assay", "assay_type": "functional", "conditions": "504 h"}},
  "data": [
    {"compound": "CCOC(=O)c1cc(-c2coc(Nc3ccc(C)cc3)n2)on1", "values": [
      {"measurement": "solubility kinetic at 4 h", "setting": "[1]", "result": 9.1, "unit": "µM"},
      {"measurement": "Activity", "setting": "[2]", "result": 15.8, "unit": "%"},
      {"measurement": "CLint scaled at 1 µM", "setting": "[3]", "result": 226, "unit": "mL/min/kg"},
      {"measurement": "solubility kinetic at 4 h", "setting": "[4]", "result": 6.8, "unit": "µM"},
      {"measurement": "MIC", "setting": "[5]", "result": 2.3, "unit": "µM"},
      {"measurement": "Activity", "setting": "Vero", "result": "Non-Toxic"},
      {"measurement": "half-life at 1 µM", "setting": "[6]", "result": 2.7, "unit": "min"}
    ]},
    {"compound": "Cc1ccc(Nc2nc(-c3cc(C(F)(F)F)ccc3F)cs2)cc1", "values": [
      {"measurement": "solubility kinetic at 4 h", "setting": "[1]", "result": 24, "unit": "µM"},
      {"measurement": "Activity", "setting": "[2]", "result": 10.4, "unit": "%"},
      {"measurement": "CLint scaled at 1 µM", "setting": "[3]", "result": 27.9, "unit": "mL/min/kg"},
      {"measurement": "solubility kinetic at 4 h", "setting": "[4]", "result": 7.5, "unit": "µM"},
      {"measurement": "MIC", "setting": "[5]", "result": 27.5, "unit": "µM"},
      {"measurement": "half-life at 1 µM", "setting": "[6]", "result": 22.4, "unit": "min"}
    ]},
    {"compound": "CCOC(=O)c1cc(-c2csc(Nc3ccc(C)cc3)n2)on1", "values": [
      {"measurement": "solubility kinetic at 4 h", "setting": "[1]", "result": 54.9, "unit": "µM"},
      {"measurement": "Activity", "setting": "[2]", "result": 3.7, "unit": "%"},
      {"measurement": "MIC", "setting": "[7]", "result": 1.5, "unit": "µM"},
      {"measurement": "CLint scaled at 1 µM", "setting": "[3]", "result": 189, "unit": "mL/min/kg"},
      {"measurement": "solubility kinetic at 4 h", "setting": "[4]", "result": 27.7, "unit": "µM"},
      {"measurement": "half-life at 1 µM", "setting": "[6]", "result": 3.3, "unit": "min"}
    ]},
    {"compound": "Cc1ccc(Nc2nc(-c3cc(C(F)(F)F)ccc3F)co2)cc1", "values": [
      {"measurement": "solubility kinetic at 4 h", "setting": "[1]", "result": 5.2, "unit": "µM"},
      {"measurement": "Activity", "setting": "[2]", "result": 14.2, "unit": "%"},
      {"measurement": "CLint scaled at 1 µM", "setting": "[3]", "result": 27.6, "unit": "mL/min/kg"},
      {"measurement": "solubility kinetic at 4 h", "setting": "[4]", "result": 5.9, "unit": "µM"},
      {"measurement": "MIC", "setting": "[5]", "result": 12.3, "unit": "µM"},
      {"measurement": "half-life at 1 µM", "setting": "[6]", "result": 22.6, "unit": "min"}
    ]},
    {"compound": "Cc1ccc(Nc2nc(-c3cc(C(=O)Nc4ccccn4)no3)co2)cc1", "values": [
      {"measurement": "MIC", "setting": "[8]", "result": 6.9, "unit": "µM"},
      {"measurement": "solubility kinetic at 4 h", "setting": "[1]", "result": 24, "unit": "µM"},
      {"measurement": "Activity", "setting": "[2]", "result": 2.1, "unit": "%"},
      {"measurement": "CLint scaled at 1 µM", "setting": "[3]", "result": 41.5, "unit": "mL/min/kg"},
      {"measurement": "solubility kinetic at 4 h", "setting": "[4]", "result": 9.3, "unit": "µM"},
      {"measurement": "Activity", "setting": "Vero", "result": "Non-Toxic"},
      {"measurement": "half-life at 1 µM", "setting": "[6]", "result": 15, "unit": "min"}
    ]},
    {"compound": "COc1ccc(-c2coc(Nc3ccc(C)cc3)n2)cc1", "values": [
      {"measurement": "solubility kinetic at 4 h", "setting": "[1]", "result": 0.7, "unit": "µM"},
      {"measurement": "Activity", "setting": "[2]", "result": 14.2, "unit": "%"},
      {"measurement": "CLint scaled at 1 µM", "setting": "[3]", "result": 29.9, "unit": "mL/min/kg"},
      {"measurement": "solubility kinetic at 4 h", "setting": "[4]", "result": 1.1, "unit": "µM"},
      {"measurement": "MIC", "setting": "[5]", "result": "> 100", "unit": "µM"},
      {"measurement": "half-life at 1 µM", "setting": "[6]", "result": 20.9, "unit": "min"}
    ]},
    {"compound": "Cc1ccc(Nc2nc(-c3cc(C(=O)Nc4ccccn4)no3)cs2)cc1", "values": [
      {"measurement": "solubility kinetic at 4 h", "setting": "[1]", "result": 2.9, "unit": "µM"},
      {"measurement": "Activity", "setting": "[2]", "result": 7.1, "unit": "%"},
      {"measurement": "MIC", "setting": "[7]", "result": 0.16, "unit": "µM"},
      {"measurement": "CLint scaled at 1 µM", "setting": "[3]", "result": 38.8, "unit": "mL/min/kg"},
      {"measurement": "solubility kinetic at 4 h", "setting": "[4]", "result": 2.4, "unit": "µM"},
      {"measurement": "half-life at 1 µM", "setting": "[6]", "result": 16.1, "unit": "min"}
    ]},
    {"compound": "COc1ccc(-c2csc(Nc3ccc(C)cc3)n2)cc1", "values": [
      {"measurement": "solubility kinetic at 4 h", "setting": "[1]", "result": 20, "unit": "µM"},
      {"measurement": "Activity", "setting": "[2]", "result": 13.9, "unit": "%"},
      {"measurement": "CLint scaled at 1 µM", "setting": "[3]", "result": 42.9, "unit": "mL/min/kg"},
      {"measurement": "solubility kinetic at 4 h", "setting": "[4]", "result": 1.2, "unit": "µM"},
      {"measurement": "MIC", "setting": "[5]", "result": 13, "unit": "µM"},
      {"measurement": "half-life at 1 µM", "setting": "[6]", "result": 14.5, "unit": "min"}
    ]}
  ]
}
